Source: publication PMC3712066 (Diabetes, 2013)

Assays:
[1] = tested on: rats with streptozotocin-induced diabetes mellitus (STZ-DM); test: Assessment of retinal apoptosis; format: in vivo, Sprague-Dawley rats; conditions: TUNEL; SST eye drops 10 mg/mL once daily, 15 days
[2] = tested on: AMPA-induced neurotoxicity; conditions: intravitreal administration; cited from earlier work
[3] = Ophthalmological examinations; format: in vivo, Sprague-Dawley rats; conditions: SST eye drops 10 mg/mL, 20 µL once daily; baseline and follow-up (days 7 and 13)
Summary of the method: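 All animals had slit lamp biomicroscopy, indirect ophthalmoscopy and intraocular pressure measurement at baseline and on days 7 and 13 posttreatment. Groups were nondiabetic controls on vehicle, and STZ-diabetic (60 mg/kg i.v.) male Sprague-Dawley rats on once-daily drops of test compound (10 mg/mL) or 0.9% NaCl vehicle.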

[4] = tested on: FasL, caspase-8, Bid, active caspase-3, BclxL; test: Proapoptotic and survival signaling in neuroretina; format: in vivo, Sprague-Dawley rats; conditions: neuroretina of diabetic rats; SST eye drops 10 mg/mL; Western blot
Summary of the method: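 Neuroretina protein extracts were Western blotted for FasL, caspase-8, Bid, Bim, BclxL and active caspase-3, with α-tubulin as loading control. Autoradiograms were quantified by scanning densitometry as arbitrary units, means ± SD. Tissue came from STZ-diabetic rats given daily 10 mg/mL drops or saline vehicle for 14 days, and from nondiabetic controls.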

[5] = tested on: rats with streptozotocin-induced diabetes mellitus (STZ-DM); test: Assessment of glial activation; format: in vivo, Sprague-Dawley rats; conditions: dose-response; SST eye drops 0.5 mg/mL compared with 2 or 10 mg/mL
Summary of the method: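 Male Sprague-Dawley rats made diabetic with STZ 60 mg/kg i.v. (glucose above 250 mg/dL). One drop daily for 14 days, plus one ~1 h before necropsy; saline vehicle; dose-response at 10, 2, 0.5 mg/mL. Paraffin retinal sections blocked in PBS/1% BSA/0.05% Triton X-100. Rabbit anti-GFAP 1:100, 36 h at 4C; Alexa Fluor 568 secondary. Scored 0–5 by GFAP extent, endfeet/GCL to ONL.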

[6] = tested on: rats with streptozotocin-induced diabetes mellitus (STZ-DM); test: Electroretinography; format: in vivo, Sprague-Dawley rats; conditions: diabetic rats, SST eye drops 10 mg/mL once daily; scotopic
Summary of the method: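 Scotopic ERG was recorded in both eyes before treatment and on day 14, after at least 1 h dark adaptation. Rats were under isoflurane with 0.5% proparacaine topically. b-wave amplitude and implicit time were measured to ISCEV definitions after scotopic flash (0 db). Animals were STZ-diabetic rats on daily 10 mg/mL drops or saline vehicle. Paired t test within group; means ± SD.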

[7] = tested on: glutamate/aspartate transporter (GLAST); test: GLAST expression in retina; format: in vivo, Sprague-Dawley rats; conditions: diabetic rats treated with SST eye drops 10 mg/mL
Summary of the method: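 GLAST mRNA by real-time PCR, normalized to β-actin (relative quantification). For protein, paraffin retinal sections were retrieved in 10 mmol/L sodium citrate pH 6.0 and blocked 1 h at room temperature in 2% BSA/0.05% Tween PBS. They were probed with anti-GLAST 1:200, then Alexa Fluor 488 anti-rabbit (1 h), with DAPI. Fluorescence intensity was quantified as for GFAP. Rats were STZ-diabetic on daily drops or saline.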

Somatostatin [SST]
ratio of apoptosis in all retinal layers vs diabetic rats treated with placebo [1]: significantly lower
protection of the retina from AMPA-induced neurotoxicity [2]: protects the retina from AMPA-induced neurotoxicity
differences in the cornea, pupil size, or intraocular pressure among groups [3]: No significant differences
BclxL expression [4]: greatly improved
effect in preventing glial activation and apoptosis [5]: significantly lower than that obtained using either 2 or 10 mg/mL
b-wave amplitude, day 14 vs day −1 [6]: no reduction of b-wave amplitude was observed
b-wave implicit time, day 14 vs day −1 [6]: did not increase
diabetes-induced downregulation of GLAST gene and protein expression [7]: this downregulation was prevented
GLAST protein levels in comparison with nondiabetic rats ([7]; immunofluorescence): even increased
